Laboratory results published in ChEMBL document CHEMBL1641558, “A novel series of potent and selective EP(4) receptor ligands: facile modulation of agonism and antagonism” (Bioorg Med Chem Lett, 2011).

Tests used:
[1] = biological target: T1, Prostaglandin E2 receptor EP4 subtype (Homo sapiens, UniProt P35408); assay: Displacement of [3H]PGE2 from human prostanoid EP4 receptor expressed in HEK293-EBNA cells after 60 mins by scintillation counting; assay type: cell-based
[2] = species on record: Homo sapiens; assay: Selectivity ratio of Ki for human prostanoid EP2 receptor to Ki for human prostanoid EP4
[3] = species on record: Homo sapiens; assay: Selectivity ratio of Ki for human prostanoid DP receptor to Ki for human prostanoid EP4
[4] = species on record: Homo sapiens; assay: Selectivity ratio of Ki for human prostanoid EP1 receptor to Ki for human prostanoid EP4
[5] = species on record: Homo sapiens; assay: Selectivity ratio of Ki for human prostanoid EP3 receptor to Ki for human prostanoid EP4
[6] = species on record: Homo sapiens; assay: Selectivity ratio of Ki for human prostanoid FP receptor to Ki for human prostanoid EP4
[7] = species on record: Homo sapiens; assay: Selectivity ratio of Ki for human prostanoid IP receptor to Ki for human prostanoid EP4
[8] = species on record: Homo sapiens; assay: Selectivity ratio of Ki for human prostanoid TP receptor to Ki for human prostanoid EP4
[9] = biological target: T1, Prostaglandin E2 receptor EP4 subtype; assay: Antagonist activity at human prostanoid EP4 receptor expressed in HEK293 cells assessed as inhibition of PGE2-induced cAMP accumulation by scintillation proximity assay; assay type: functional, cell-based
In short: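 HEK293 cells expressing EP4 receptors. Antagonism is read as inhibition of PGE2-evoked rise in intracellular cAMP, reported as IC50. Agonism is read as cAMP elevation in the same cells without PGE2, reported as EC50.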

[10] = Half life in rat at 20 mg/kg, po and 5 mg/kg, iv; assay type: ADME, organism-based; settings: in vivo
In short: (§1)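 Rat pharmacokinetics with potassium salts, given 20 mg/kg orally in 0.5% methocel and 5 mg/kg intravenously in 60% PEG 200. Half-life, oral bioavailability and clearance derived from these dosings.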

[11] = Bioavailability in rat at 20 mg/kg, po and 5 mg/kg, iv; assay type: ADME, organism-based; settings: in vivo; in short: as §1
[12] = Clearance in rat at 20 mg/kg, po and 5 mg/kg, iv; assay type: ADME, organism-based; settings: in vivo; in short: as §1
[13] = biological target: T1, Prostaglandin E2 receptor EP4 subtype; assay: Agonist activity at human prostanoid EP4 receptor expressed in HEK293 cells assessed as cAMP accumulation by scintillation proximity assay

T1 sequence (P35408 whole entry): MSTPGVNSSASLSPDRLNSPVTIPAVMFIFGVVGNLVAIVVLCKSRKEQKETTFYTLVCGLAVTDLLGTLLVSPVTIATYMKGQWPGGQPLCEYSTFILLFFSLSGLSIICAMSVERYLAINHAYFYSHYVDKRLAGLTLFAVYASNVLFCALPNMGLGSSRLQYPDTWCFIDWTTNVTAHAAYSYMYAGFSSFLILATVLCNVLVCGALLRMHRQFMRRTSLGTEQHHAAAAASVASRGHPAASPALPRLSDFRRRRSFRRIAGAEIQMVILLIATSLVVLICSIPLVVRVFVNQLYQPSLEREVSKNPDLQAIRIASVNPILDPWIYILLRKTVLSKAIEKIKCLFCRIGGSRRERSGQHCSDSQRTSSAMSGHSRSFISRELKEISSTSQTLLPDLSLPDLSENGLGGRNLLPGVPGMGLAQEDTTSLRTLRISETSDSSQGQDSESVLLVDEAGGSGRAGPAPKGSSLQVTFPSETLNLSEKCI

Row | Structure (SMILES) | Ki [1] | Ratio Ki [2] | Ratio Ki [3] | Ratio Ki [4] | Ratio Ki [5] | Ratio Ki [6] | Ratio Ki [7] | Ratio Ki [8] | IC50 [9] | half-life [10] | bioavailability [11] | clearance [12] | EC50 [13]
1 | C[C@H](NC(=O)c1cccc2c1N(Cc1ccc(C(=O)O)cc1)CC2)c1ccc(C(=O)O)cc1 | 54 nM | > 179 | > 73 | > 1000 | > 1000 | > 1000 | > 1000 | > 1000 |  |  |  |  | 
2 | C[C@H](NC(=O)c1cccc2c1N(Cc1cccnc1)CC2)c1ccc(C(=O)O)cc1 | 76 nM | > 127 | > 50 | > 1000 | > 1000 | > 1000 | > 1000 | > 1000 | 258 nM |  |  |  | 
3 | C[C@H](NC(=O)c1cccc2c1N(Cc1ccc(C(F)(F)F)cc1)CC2)c1ccc(-c2nnn[nH]2)cc1 | 1 nM |  |  |  |  |  |  |  | 3.5 nM | 2.6 h | 54% | 28 mL/min/kg | 
4 | C[C@H](NC(=O)c1cccc2c1N(Cc1ccc(Cl)c(Cl)c1)CC2)c1ccc(C(=O)O)cc1 | 0.34 nM | 338 | 241 | > 1000 | > 1000 | > 1000 | > 1000 | > 1000 | 1.1 nM | 4.8 h | 73% | 12 mL/min/kg | 
5 | C[C@H](NC(=O)c1cccc2c1N(Cc1ccc(Cl)cc1)CC2)c1ccc(C(=O)O)cc1 | 0.44 nM | > 1000 | > 1000 | > 1000 | > 1000 | > 1000 | > 1000 | > 1000 | 0.92 nM | 4.7 h | 102% | 9 mL/min/kg | 
6 | C[C@H](NC(=O)c1cc(C(F)(F)F)cc2c1N(Cc1ccc(C(F)(F)F)cc1)CC2)c1ccc(C(=O)O)cc1 | 0.66 nM | 153 | 504 | > 1000 | > 1000 | > 1000 | > 1000 | > 1000 | 3 nM |  |  |  | 
7 | C[C@H](NC(=O)c1cccc2ccn(Cc3cccc(Cl)c3)c12)c1ccc(C(=O)O)cc1 |  | > 1000 | 16 | > 1000 | > 1000 | > 1000 | > 1000 | > 1000 | 6 nM |  |  |  | 
8 | C[C@H](NC(=O)c1cccc2c1N(Cc1ccc(OC(F)(F)F)cc1)CC2)c1ccc(C(=O)O)cc1 | 1.5 nM | 687 | 880 | > 1000 | > 1000 | > 1000 | > 1000 | > 1000 | 2.8 nM |  |  |  | 
9 | C[C@H](NC(=O)c1cc(Cl)cc2c1N(Cc1ccc(C(F)(F)F)cc1)CC2)c1ccc(C(=O)O)cc1 | 0.4 nM | 647 | 670 | > 1000 | > 1000 | > 1000 | > 1000 | > 1000 | 2.2 nM |  |  |  | 
10 | C[C@H](NC(=O)c1cccc2c1N(Cc1ccc(C#N)cc1)CC2)c1ccc(C(=O)O)cc1 | 3.1 nM | 603 | 916 | > 1000 | > 1000 | > 1000 | > 1000 | > 1000 | 7.3 nM |  |  |  | 
11 | C[C@H](NC(=O)c1cccc2c1N(Cc1ccc(Cl)cc1Br)CC2)c1ccc(C(=O)O)cc1 | 2.3 nM | > 1000 | 114 | > 1000 | > 1000 | > 1000 | > 1000 | > 1000 | 8.3 nM |  |  |  | 
12 | C[C@H](NC(=O)c1cccc2c1N(Cc1cccc(C#N)c1)CC2)c1ccc(C(=O)O)cc1 | 7.5 nM | 582 | > 1000 | > 1000 | > 1000 | > 1000 | > 1000 | > 1000 | 212 nM |  |  |  | 
13 | C[C@H](NC(=O)c1cccc2c1N(Cc1ccc(C(F)(F)F)cc1Br)CC2)c1ccc(C(=O)O)cc1 | 6.7 nM | 795 | 88 | > 1000 | > 1000 | > 1000 | > 1000 | > 1000 | 4.7 nM |  |  |  | 
14 | C[C@H](NC(=O)c1cccc2c1N(Cc1ccc(C(N)=O)cc1)CC2)c1ccc(C(=O)O)cc1 | 30 nM | > 1000 | > 1000 | > 1000 | > 1000 | > 1000 | > 1000 | > 1000 | 73 nM |  |  |  | 
15 | C[C@H](NC(=O)c1cccc2c1N(Cc1cccc(C(N)=O)c1)CC2)c1ccc(C(=O)O)cc1 | 30 nM | 582 | 461 | > 1000 | > 1000 | > 1000 | > 1000 | > 1000 | 72 nM |  |  |  | 
16 | C[C@H](NC(=O)c1cccc2c1N(Cc1ccc(-c3ccccc3)cc1)CC2)c1ccc(C(=O)O)cc1 | 0.28 nM | 139 | 57 | > 1000 | > 1000 | > 1000 | > 1000 | > 1000 | 1.3 nM |  |  |  | 
17 | C[C@H](NC(=O)c1cccc2c1N(Cc1cccc(C(F)(F)F)c1)CC2)c1ccc(C(=O)O)cc1 | 0.4 nM | > 1000 | > 1000 | > 1000 | > 1000 | > 1000 | > 1000 | > 1000 | > 10000 nM |  |  |  | 0.2 nM
18 | C[C@H](NC(=O)c1cccc2c1N(Cc1ccc(F)cc1)CC2)c1ccc(C(=O)O)cc1 | 1.8 nM | 488 | 907 | > 1000 | > 1000 | > 1000 | > 1000 | > 1000 | 6.2 nM |  |  |  | 
19 | C[C@H](NC(=O)c1cccc2c1N(Cc1ccc(C(F)(F)F)cc1)CC2)c1ccc(-c2nn[nH]n2)cc1 |  | > 1000 | > 1000 | > 1000 | > 1000 | > 1000 | > 1000 | > 1000 |  |  |  |  | 
20 | C[C@H](NC(=O)c1cccc2c1N(Cc1ccc(C(C)(C)C)cc1)CC2)c1ccc(C(=O)O)cc1 | 14 nM | > 692 | > 281 | > 1000 | > 1000 | > 1000 | > 1000 | > 1000 | 114 nM |  |  |  | 
21 | Cc1ccc(CN2CCc3cccc(C(=O)N[C@@H](C)c4ccc(C(=O)O)cc4)c32)cc1 | 0.78 nM | > 1000 | > 1000 | > 1000 | > 1000 | > 1000 | > 1000 | > 1000 | 5.8 nM |  |  |  | 
22 | C[C@H](NC(=O)c1cc(F)cc2c1N(Cc1ccc(C(F)(F)F)cc1)CC2)c1ccc(C(=O)O)cc1 | 0.37 nM | > 1000 | > 1000 | > 1000 | > 1000 | > 1000 | > 1000 | > 1000 | 2.1 nM |  |  |  | 
23 | C[C@H](NC(=O)c1cccc2c1N(Cc1cccc(Cl)c1)CC2)c1ccc(C(=O)O)cc1 | 0.44 nM | 595 | > 1000 | > 1000 | > 1000 | > 1000 | > 1000 | > 1000 | > 10000 nM | 4.4 h | 65% | 26 mL/min/kg | 0.82 nM
24 | C[C@H](NC(=O)c1cccc2c1N(Cc1cc(Br)cc(Br)c1)CC2)c1ccc(C(=O)O)cc1 | 0.33 nM | 151 | 209 | > 1000 | > 1000 | > 1000 | > 1000 | > 1000 | > 10000 nM |  |  |  | 0.36 nM
